In brackets after ≈: the same amount, converted by molar mass. Several values for one entry are separate records, joined by “and”; a condition that tells them apart may be missing. Identical values can stand only once. Like-named read-outs stand apart in the source and are kept apart here. Where a SMILES comes first, the peptide text is derived from it. [ ]: non-standard residue; d: D form. dPhe(4-Cl) = N[C@H](Cc1ccc(Cl)cc1)C(=O)O; aIle = CC[C@@H](C)[C@H](N)C(=O)O; dPhLac = O=C(O)[C@H](O)Cc1ccccc1; Sar = CNCC(=O)O
What was measured:
[1] = system: P. falciparum strain 3D7; experiment: microbe, parasite or virus in culture; settings: Plasmodium falciparum, 3D7, read-out: IC50 (P. falciparum 3D7)
[2] = Plasma stability, human plasma; assay type: in vitro ADME; settings: 2 h incubation at 37 °C
Outline: (§1)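 Test compound incubated in human or mouse plasma for 2 h at 37 °C. The amount of compound remaining afterward was quantified and reported as percent remaining.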

[3] = biological target: human serum albumin (Homo sapiens, UniProt P02768); experiment: Human serum albumin binding; assay type: in vitro ADME
[4] = Intrinsic microsomal clearance, human liver microsomes; assay type: in vitro ADME; settings: for intrinsic microsomal clearance (Clint), human: human liver microsomes
[5] = Plasma stability, mouse plasma; assay type: in vitro ADME
Outline: as §1

[6] = system: P. falciparum strain 3D7; settings: strain 3D7, 3 h
[7] = system: M. tuberculosis H37Rv; settings: drug-susceptible Mtb H37Rv; 6 days + 48 h resazurin
[8] = system: Mycobacterium vaccae; experiment: MIC against Mycobacterium vaccae, microplate alamar blue broth dilution assay; assay type: cell-based
[9] = Kinetic aqueous solubility; assay type: physicochemical
[10] = Intrinsic microsomal clearance, mouse liver microsomes; assay type: in vitro ADME; settings: for intrinsic microsomal clearance (Clint), mouse: mouse liver microsomes
[11] = system: M. tuberculosis H37Ra; settings: natural product; cited from earlier work
[12] = system: Plasmodium falciparum; settings: natural product; cited from earlier work

Chain of human serum albumin (P02768 25-609): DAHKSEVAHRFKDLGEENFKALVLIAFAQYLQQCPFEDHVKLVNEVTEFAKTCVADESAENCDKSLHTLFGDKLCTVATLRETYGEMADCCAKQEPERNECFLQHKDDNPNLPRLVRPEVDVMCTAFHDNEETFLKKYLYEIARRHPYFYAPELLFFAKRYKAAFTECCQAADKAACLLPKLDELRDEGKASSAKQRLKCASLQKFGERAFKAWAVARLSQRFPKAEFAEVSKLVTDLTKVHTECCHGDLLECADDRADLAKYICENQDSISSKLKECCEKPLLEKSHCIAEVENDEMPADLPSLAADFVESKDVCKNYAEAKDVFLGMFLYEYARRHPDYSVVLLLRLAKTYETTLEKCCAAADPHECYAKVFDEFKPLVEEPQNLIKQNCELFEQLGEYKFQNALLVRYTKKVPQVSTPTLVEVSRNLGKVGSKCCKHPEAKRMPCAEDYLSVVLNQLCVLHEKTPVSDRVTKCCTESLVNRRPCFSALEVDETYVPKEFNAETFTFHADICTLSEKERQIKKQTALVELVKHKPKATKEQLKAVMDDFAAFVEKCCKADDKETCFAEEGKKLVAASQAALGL

Compound	IC50 [µM]	% human serum albumin binding (%HSA) [3]	intrinsic microsomal clearance (Clint), human [4]	remaining at 2 h [5] [%]	IC50 [6] [µM]	solubility kinetic [9] [µg/mL]	intrinsic microsomal clearance (Clint), mouse [10]	further results
CCN(CC)CCCC(C)Nc1ccnc2cc(Cl)ccc12 (centres unmarked) [CQ, chloroquine]								IC50 [1]: 5 nM
CC[C@@H](C)[C@@H]1NC(=O)[C@@H](Cc2ccccc2)OC(=O)CN(C)C(=O)[C@H]([C@H](C)CC)NC(=O)[C@@H](Cc2ccccc2)OC(=O)CN(C)C1=O [Compound 9] (cyclo([Sar][dPhLac][aIle][Sar][dPhLac][aIle]))	> 100	88%	46.53 mL/(min g) tissue	18	2.3	> 180	38.3 mL/(min g) tissue	plasma stability (% remaining), human plasma [2]: 103%; stability in human microsomes (in words) [4]: moderate stability; MIC (Mtb H37Rv) [7]: > 80 µM; MIC (M. vaccae) [8]: 18.8 µM (≈ 12.5 µg/mL); stability in mouse microsomes (in words) [10]: low stability
CC(C)C[C@@H]1NC(=O)[C@@H](Cc2ccccc2)OC(=O)CN(C)C(=O)[C@H](CC(C)C)NC(=O)[C@@H](Cc2ccccc2)OC(=O)CN(C)C1=O [Compound 10] (cyclo(L[Sar][dPhLac]L[Sar][dPhLac]))						> 180		
CC(C)[C@@H]1NC(=O)[C@@H](Cc2ccccc2)OC(=O)CN(C)C(=O)[C@H](C(C)C)NC(=O)[C@@H](Cc2ccccc2)OC(=O)CN(C)C1=O [Compound 11] (cyclo([Sar][dPhLac]V[Sar][dPhLac]V))	> 100				7.5	80 (≈ 126 µM)		
CN1CC(=O)O[C@H](Cc2ccccc2)C(=O)NCC(=O)N(C)CC(=O)O[C@H](Cc2ccccc2)C(=O)NCC1=O [Compound 12] (cyclo(G[Sar][dPhLac]G[Sar][dPhLac]))	> 100	54.7%	34.00 mL/(min g) tissue	0	20.1	81 (≈ 147 µM)	52.00 mL/(min g) tissue	
CC[C@H](C)[C@@H]1NC(=O)[C@@H](Cc2ccccc2)OC(=O)CNC(=O)[C@H]([C@@H](C)CC)NC(=O)[C@@H](Cc2ccccc2)OC(=O)CNC1=O [Compound 13] (cyclo(G[dPhLac]IG[dPhLac]I))	> 100	91.02%	32.80 mL/(min g) tissue	0	13.8	6 (≈ 9.42 µM)	65.90 mL/(min g) tissue	
CC(C)[C@@H]1NC(=O)[C@@H](Cc2ccccc2)NC(=O)CN(C)C(=O)[C@H](C(C)C)NC(=O)[C@@H](Cc2ccccc2)NC(=O)CN(C)C1=O [Compound 15] (cyclo([Sar][dF]V[Sar][dF]V))	> 100		3.60 mL/(min g) tissue		7.7		7.52 mL/(min g) tissue	
CC[C@@H](C)[C@@H]1NC(=O)[C@@H](Cc2ccccc2)NC(=O)CN(C)C(=O)[C@H]([C@H](C)CC)NC(=O)[C@@H](Cc2ccccc2)NC(=O)CN(C)C1=O [Compound 16] (cyclo([Sar][dF][aIle][Sar][dF][aIle]))	> 100		18.90 mL/(min g) tissue		2.2		47.71 mL/(min g) tissue	
CC[C@@H](C)[C@@H]1NC(=O)[C@@H](Cc2ccc(Cl)cc2)NC(=O)CN(C)C(=O)[C@H]([C@H](C)CC)NC(=O)[C@@H](Cc2ccc(Cl)cc2)NC(=O)CN(C)C1=O [Compound 17] (cyclo([Sar][dPhe(4-Cl)][aIle][Sar][dPhe(4-Cl)][aIle]))	26	95% and 95.24%			1.8	34 (≈ 46.5 µM)		
CC[C@@H](C)[C@@H]1NC(=O)[C@@H](Cc2ccc(OC)cc2)NC(=O)CN(C)C(=O)[C@H]([C@H](C)CC)NC(=O)[C@@H](Cc2ccc(OC)cc2)NC(=O)CN(C)C1=O [Compound 18] (cyclo([Sar][dY](Me)[aIle][Sar][dY](Me)[aIle]))	> 100	77.2%	8.18 mL/(min g) tissue		4.1	124 (≈ 172 µM)	13.25 mL/(min g) tissue	
CC[C@@H](C)[C@@H]1NC(=O)[C@@H](CC(C)C)NC(=O)CN(C)C(=O)[C@H]([C@H](C)CC)NC(=O)[C@@H](CC(C)C)NC(=O)CN(C)C1=O [Compound 19] (cyclo([dL][aIle][Sar][dL][aIle][Sar]))		37% and 37.15%	6.07 mL/(min g) tissue	88		≥ 184	5.79 mL/(min g) tissue	
hirsutellide A								MIC (M. tuberculosis H37Ra) [11]: 6 to 12 µg/mL; IC50 (Plasmodium falciparum) [12]: 2.8 µg/mL

From article PMC7315603 (ACS Omega, 2020)
